Rtt109 HAT inh: inhibitors of C. albicans Rtt109/Vps75 HAT, primary screen, biochemical, ThioGlo CoA-SH fluorescence, plate reader | Histone acetyltransferase RTT109 (Candida albicans (strain SC5314 / ATCC MYA-2876)), … | purified Rtt109/Vps75, 4 h | actives 0.16% (n = 330,000) | AID 540336, 2011 | inhibition, % at 34.9 µM;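 active means inhibition of at least 50% in every replicate; inconclusive means best replicate reaches 50% inhibition but some replicates fall short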
PglD DTNB: C. jejuni PglD acetyltransferase inhibitors, primary screen, biochemical, DTNB colorimetric, single point. UDP-N-acetylbacillosamine N-acetyltransferase PglD (Campylobacter jejuni). purified PglD enzyme, DTNB colorimetric CoA detection. inhibition, % at 12.5 µM. actives 0.098% (n = 360,000). AID 602405, 2012; in the data active means inhibition above about 16%, passing the limit was not always enough; inconclusive means no clear call, values can overlap the other calls
N-glyco inh: increase of ERlucT glycosylation luciferase signal, primary screen, N-linked glycosylation inhibitor project, D54 ERlucT cells, luminescence, set 2. D54 ERlucT glycosylation luciferase reporter, 24 h; percent of 100 nM tunicamycin response. reporter increase, % at 12.5 µM. actives 0.23% (n = 360,000);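 active means mean luciferase reporter signal, scaled so untreated is 0 and the glycosylation-blocking control 100, at or above a set limit in every replicate; inconclusive means mean reaches the limit but not every replicate does; inactive means mean below the limit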;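 further: luciferase carries N-glycosylation sites so blocking glycosylation raises the light; 0% = median of neutral control wells and 100% = median of 100 nM tunicamycin wells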
SR-BI DiI inh: inhibitors of SR-BI mediated HDL lipid uptake, primary screen, ldlA[mSR-BI] cells, fluorescence, single point; Scavenger receptor class B member 1 (Mus musculus), Q61009; ldlA[mSR-BI] CHO cells, DiI-HDL uptake fluorescence, 3 h; inhibition, % at 12.5 µM; actives 0.96% (n = 320,000);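 active means mean replicate inhibition of at least 70% and a set share of replicates each scoring 70 or more; inconclusive means meets just one of the two criteria; inactive means fails both criteria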;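 further: 0% = median of neutral control wells and 100% = median of positive control wells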
Target sequence (Q61009 whole entry, looked up): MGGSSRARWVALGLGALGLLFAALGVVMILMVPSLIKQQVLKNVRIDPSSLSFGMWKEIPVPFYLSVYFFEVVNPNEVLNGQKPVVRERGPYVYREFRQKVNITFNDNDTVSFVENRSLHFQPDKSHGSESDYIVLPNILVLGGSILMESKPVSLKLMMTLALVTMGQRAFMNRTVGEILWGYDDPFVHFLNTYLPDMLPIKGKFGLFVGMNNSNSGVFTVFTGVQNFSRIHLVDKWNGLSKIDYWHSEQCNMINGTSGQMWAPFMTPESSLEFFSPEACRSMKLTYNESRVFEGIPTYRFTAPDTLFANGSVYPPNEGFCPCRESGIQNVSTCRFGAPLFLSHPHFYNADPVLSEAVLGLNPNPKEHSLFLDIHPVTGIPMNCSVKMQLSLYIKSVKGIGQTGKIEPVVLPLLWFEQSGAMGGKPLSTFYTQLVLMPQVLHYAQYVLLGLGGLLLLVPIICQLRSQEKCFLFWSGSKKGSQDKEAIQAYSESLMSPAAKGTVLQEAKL
HIV Env fusion: inhibitors of HIV-1 Env-driven cell-cell fusion, primary screen, HeLa-JRFL effector, CEM21 target cells, luciferase; inhibition, % at 12.3 µM; actives 1.1% (n = 360,000);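 active means mean replicate inhibition score of at least 50 and every replicate individually at or above 50; inconclusive means only one of the two criteria met; inactive means mean below 50 and not all replicates reaching 50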;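 further: 0% = plate neutral controls and 100% = maraviroc near 300 nM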
SR-BI uptake up: activators of SR-BI mediated DiI-HDL uptake, primary screen, ldlA[mSR-BI] CHO cells, DiI fluorescence. 3 h; 100 = double the neutral-control signal. activation, % at 12.5 µM. actives 0.096% (n = 320,000). AID 504775, 2011;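 active means mean replicate activation of at least 60% and every replicate at or above 60%; inconclusive means mean or all-replicate condition met, but not both; inactive means mean below 60% and not all replicates reaching 60%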;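 further: 0% = median plate neutral-control signal and 100% = twice that signal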
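Test system: SR-BI-overexpressing, LDLR-lacking CHO cells; Also added: labelled HDL, 10 µg/mL; Measured by: bottom-read cell fluorescence after medium removal, ex 550/em 595 nm; Timing: 3 h uptake period with compound, 37 °C; Buffer or medium: F12, 0.5% BSA, 25 mM HEPES; Doses: single compound concentration, delivered by pin transfer.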
An asterisk follows results filed as active; ? = inconclusive; nt = no result given; ! = not active in a repeat; [ ] = another dose, or the depositor's remark. Hits are enriched below; roughly 1.9% of the tested compounds scored in any of these assays.

SMILES | Rtt109 HAT inh | PglD DTNB | N-glyco inh | SR-BI DiI inh | HIV Env fusion | SR-BI uptake up
Cc1cccc(NC(=O)CCN2C(=O)c3ccccc3C2=O)c1 | 59.0* | 0.5 | 0.3 | -17.6 | 3.5 | 17.6
CC(=O)Nc1ccc2c(c1)Cc1ccc(Cl)cc1-2 | 1.2 | 1.5 | 0.7 | 74.4* | -20.2 | -74.4
COc1ccc(C(=O)c2sc(Nc3ccccc3F)nc2N)cc1 | 4.8 | -6.3 | -2.0 | nt | -26.6 | nt
COc1ccccc1Nc1nc(-c2sc(NC(=O)C(C)(C)C)nc2C)cs1 | -9.4 | -4.7 | -5.8 | 84.6* | 31.0 | -84.6
C[C@H]1CN([C@@H](C)CO)C(=O)Cc2cc(NC(=O)c3ccncc3)ccc2O[C@@H]1CN(C)Cc1ccc2c(c1)OCO2 | nt | -1.0 | nt | nt | 1.8[16.7 µM] | nt
COc1cccc(NC(=O)N2C[C@@H](O)COC[C@@H]3O[C@@H](CC(=O)NC4Cc5ccccc5C4)CC[C@H]32)c1 | nt | 0.6 | nt | nt | -10.4[16.7 µM] | nt
O=C(C[C@H]1C[C@H]2c3cc(NC(=O)c4ccc5c(c4)OCO5)ccc3O[C@H]2[C@H](CO)O1)NCc1cccnc1 | nt | 1.9 | nt | nt | -12.8[16.7 µM] | nt
COc1ccc(C(=O)n2nc(C)cc2Nc2ccccc2)cc1 | 4.9 | 2.4 | -1.3 | 76.6* | nt | -76.5
Cn1c(CSc2ncn[nH]2)nc2ccccc21 | 1.3 | 2.5 | 0.0 | -68.4 | nt | 68.4*
CN(CCc1ccccc1)C(c1ccnc2ccccc12)c1nnnn1-c1ccc2c(c1)OCCO2 (stereo not given) | nt | nt | nt | nt | 60.2* | nt
CC(=O)Nc1ccc(NC(=O)c2cc(-c3ccc(C)c(C)c3O)n[nH]2)cc1 | 4.0 | 3.3 | -0.9 | 72.9* | -6.5 | -72.9
CCC/C=C(\CCC)C(NC(=O)OCC(C)C)c1ccc(C(=O)OC)cc1 (stereo not given) | 3.0 | 4.1 | -1.4 | 28.5 | 30.7 | -28.5
O=C(Nc1nc2ccc(F)cc2s1)C1CCN(S(=O)(=O)c2cc([N+](=O)[O-])ccc2Cl)CC1 | 5.4 | nt | -8.8 | 76.6* | -0.9 | -76.6
CC(=C/c1ccccc1)/C=N/n1c(-c2ccncc2)n[nH]c1=S | 7.6 | nt | -9.6 | 1.1 | 64.3* | -1.1
Cc1noc(C)c1S(=O)(=O)Nc1ccc2c(c1)C(=O)N([C@H](C)CO)C[C@@H](C)[C@H](CN(C)S(=O)(=O)c1ccccc1)O2 | nt | 4.7 | nt | nt | nt | nt
O=C(C[C@@H]1CC[C@H](NC(=O)CN2CCOCC2)[C@@H](CO)O1)NC1CCCCC1 | nt | 3.5 | nt | nt | -11.8[16.7 µM] | nt
C[C@@H]1CN([C@H](C)CO)C(=O)c2cc(NS(=O)(=O)c3ccc(Cl)cc3)ccc2O[C@@H](C)CCCCO[C@H]1CN(C)C(=O)Nc1ccc(C(F)(F)F)cc1 | nt | 2.0 | nt | nt | 55.0*[16.7 µM] | nt
COC(=O)c1cccc(NC(=S)Nc2ccccc2Cl)c1 | 3.8 | 3.7 | 0.8 | 29.0 | -2.1 | -29.0
Cc1ccc(C)c(OCC(=O)Nc2nonc2NC(=O)COc2cc(C)ccc2C)c1 | -0.9 | -1.1 | -0.2 | -8.8 | 68.3* | 8.8
COc1ccc(CC(N)c2csc(NC(=O)Nc3cccc(C(F)(F)F)c3)n2)cc1 (stereo not given) | nt | -1.4 | -2.1 | nt | ? | nt
O=C(CSc1nc2ccccc2c(=O)[nH]1)Nc1ccc(Br)cc1 | -3.9 | 0.5 | 0.8 | -20.0 | 12.7 | 20.0
Cc1cc2nc(-c3ccccc3)c(Cc3cccc(F)c3)n2c(C)c1Br | nt | -7.8 | -2.5 | nt | 73.9* | nt
COc1ccc([N+](=O)[O-])cc1NC(=O)C(C)OC(=O)c1ccccc1C(=O)c1ccc(Cl)cc1 (stereo not given) | -1.5 | nt | 0.4 | 63.8 | 84.8* | -63.8
COc1cc2c(cc1NC(=O)Nc1cccc(C)c1)oc1ccccc12 | -7.1 | -3.8 | -0.2 | 87.1* | -20.1 | -87.1

Assay outcomes: PubChem, Broad Institute
